Data from ChEMBL document CHEMBL4387722.

How the values were obtained:
[1] = molecular target: T1, Phosphotyrosine protein phosphatase (Mycobacterium tuberculosis, UniProt A0A045ISB3); assay: Inhibition of Mycobacterium tuberculosis His-tagged PtpB expressed in Escherichia coli Rosetta 2 (DE3) using pNPP as substrate after 30 mins by spectrophotometric method
T1 sequence (A0A045ISB3 whole entry): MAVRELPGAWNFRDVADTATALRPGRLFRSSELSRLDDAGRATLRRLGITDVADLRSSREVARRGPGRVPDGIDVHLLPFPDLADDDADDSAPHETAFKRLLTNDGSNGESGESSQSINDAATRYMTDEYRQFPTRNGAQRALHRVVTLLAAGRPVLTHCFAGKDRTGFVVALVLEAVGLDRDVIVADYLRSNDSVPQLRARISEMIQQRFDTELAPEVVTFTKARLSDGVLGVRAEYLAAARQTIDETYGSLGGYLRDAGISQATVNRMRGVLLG

[2] = tested on: Mycobacterium tuberculosis; assay: Antitubercular activity against Mycobacterium tuberculosis H37Rv after 5 days at 200 uM relative to control; assay type: functional; details: 120 h
Method in brief: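 M. tuberculosis grown in liquid culture with compound at a fixed 200 μM for 5 days. Growth inhibition expressed as percent of control.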

[3] = molecular target: T2, Tyrosine-protein phosphatase non-receptor type 2 (Homo sapiens, UniProt P17706); assay: Inhibition of human PTPN2 expressed in Escherichia coli Rosetta 2 (DE3) using pNPP as substrate after 45 mins by spectrophotometric method
T2 sequence (P17706 whole entry): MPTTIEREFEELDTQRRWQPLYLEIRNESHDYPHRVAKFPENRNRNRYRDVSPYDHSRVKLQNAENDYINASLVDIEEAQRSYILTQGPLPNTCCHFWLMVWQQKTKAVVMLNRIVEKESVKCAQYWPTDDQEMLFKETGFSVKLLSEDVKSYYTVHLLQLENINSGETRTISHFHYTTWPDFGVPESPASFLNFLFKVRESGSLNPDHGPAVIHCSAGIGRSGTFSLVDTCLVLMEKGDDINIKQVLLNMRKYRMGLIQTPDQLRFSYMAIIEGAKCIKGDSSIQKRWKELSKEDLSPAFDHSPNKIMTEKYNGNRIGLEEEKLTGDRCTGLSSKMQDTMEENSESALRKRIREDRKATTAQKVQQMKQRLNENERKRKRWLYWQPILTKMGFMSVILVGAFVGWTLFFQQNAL

[4] = molecular target: T3, Tyrosine-protein phosphatase non-receptor type 1 (Homo sapiens, UniProt P18031); assay: Inhibition of human PTPN1 expressed in Escherichia coli Rosetta 2 (DE3) using pNPP as substrate after 45 mins by spectrophotometric method
T3 sequence (P18031 whole entry): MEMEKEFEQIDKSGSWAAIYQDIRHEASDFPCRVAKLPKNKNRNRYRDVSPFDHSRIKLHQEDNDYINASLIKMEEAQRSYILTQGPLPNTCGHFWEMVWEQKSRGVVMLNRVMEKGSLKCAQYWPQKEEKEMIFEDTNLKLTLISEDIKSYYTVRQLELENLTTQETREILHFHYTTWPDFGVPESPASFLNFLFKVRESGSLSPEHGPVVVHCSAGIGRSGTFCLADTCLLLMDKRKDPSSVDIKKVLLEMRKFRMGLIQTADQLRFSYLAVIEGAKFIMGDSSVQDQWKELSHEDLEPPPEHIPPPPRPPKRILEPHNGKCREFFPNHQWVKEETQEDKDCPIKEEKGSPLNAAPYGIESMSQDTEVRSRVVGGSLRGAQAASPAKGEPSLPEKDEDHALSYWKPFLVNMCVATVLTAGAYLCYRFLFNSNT

[5] = molecular target: T4, Tyrosine-protein phosphatase non-receptor type 5 (Homo sapiens, UniProt P54829); assay: Inhibition of human PTPN5 expressed in Escherichia coli Rosetta 2 (DE3) using pNPP as substrate after 45 mins by spectrophotometric method
T4 sequence (P54829 whole entry): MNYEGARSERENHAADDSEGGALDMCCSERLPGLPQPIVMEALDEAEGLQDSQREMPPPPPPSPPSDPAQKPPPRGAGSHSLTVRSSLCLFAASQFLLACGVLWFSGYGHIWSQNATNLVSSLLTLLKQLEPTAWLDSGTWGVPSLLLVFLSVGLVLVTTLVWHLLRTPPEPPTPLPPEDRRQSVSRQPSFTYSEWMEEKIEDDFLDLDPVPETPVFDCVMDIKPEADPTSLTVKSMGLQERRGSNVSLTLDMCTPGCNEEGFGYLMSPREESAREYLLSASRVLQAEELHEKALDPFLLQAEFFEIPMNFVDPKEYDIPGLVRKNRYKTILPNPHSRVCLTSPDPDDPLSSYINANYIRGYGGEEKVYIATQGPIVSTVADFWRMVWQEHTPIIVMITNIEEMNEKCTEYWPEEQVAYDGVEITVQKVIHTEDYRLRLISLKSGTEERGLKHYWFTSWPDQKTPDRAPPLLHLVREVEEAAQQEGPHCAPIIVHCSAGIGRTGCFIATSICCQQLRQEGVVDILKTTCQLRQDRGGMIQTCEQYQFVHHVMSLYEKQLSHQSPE

SMILES: O=S(=O)(Nc1ccc2oc(-c3ccc(NS(=O)(=O)c4ccc(Cl)s4)cc3)nc2c1)c1ccc2ccccc2c1
- IC50 [1]: 5.4 µM
- inhibition at 200 µM [2]: 0%
- IC50 [3]: 7.4 µM
- IC50 [4]: 7.9 µM
- IC50 [5]: 7.7 µM

SMILES: O=S(=O)(Nc1ccc(-c2nc3cc(NS(=O)(=O)c4ccccc4Cl)ccc3o2)cc1)c1ccccc1Cl
- IC50 [1]: 6.4 µM
- inhibition at 200 µM [2]: 0%
- IC50 [3]: 22 µM
- IC50 [4]: 16 µM
- IC50 [5]: 17 µM

SMILES: O=S(=O)(Nc1ccc(-c2nc3cc(NS(=O)(=O)c4ccc(Cl)cc4)ccc3o2)cc1)c1ccc(Cl)cc1
- IC50 [1]: 4.3 µM
- inhibition at 200 µM [2]: 0%
- IC50 [3]: 19 µM
- IC50 [4]: 8.1 µM
- IC50 [5]: 12 µM

SMILES: O=S(=O)(Nc1ccc(-c2nc3cc(NS(=O)(=O)c4ccc(Cl)s4)ccc3o2)cc1)c1cccc(C(F)(F)F)c1
- IC50 [1]: 3 µM
- inhibition at 200 µM [2]: 36%
- IC50 [3]: 16 µM
- IC50 [4]: 12 µM
- IC50 [5]: 16 µM

SMILES: O=[N+]([O-])c1cccc(S(=O)(=O)Nc2ccc(-c3nc4cc(NS(=O)(=O)c5cccc([N+](=O)[O-])c5)ccc4o3)cc2)c1
- IC50 [1]: 9.1 µM
- inhibition at 200 µM [2]: 0%
- IC50 [3]: 29 µM
- IC50 [4]: 14 µM
- IC50 [5]: 24 µM

SMILES: COc1ccccc1S(=O)(=O)Nc1ccc(-c2nc3cc(NS(=O)(=O)c4ccccc4OC)ccc3o2)cc1
- IC50 [1]: 8.7 µM
- inhibition at 200 µM [2]: 12%
- IC50 [3]: 21 µM
- IC50 [4]: 12 µM
- IC50 [5]: 19 µM

SMILES: O=S(=O)(Nc1ccc(-c2nc3cc(NS(=O)(=O)c4ccc(Cl)s4)ccc3o2)cc1)c1ccc(Cl)s1
- IC50 [1]: 2.3 µM
- inhibition at 200 µM [2]: 41%
- IC50 [3]: 25 µM
- IC50 [4]: 11 µM
- IC50 [5]: 15 µM

SMILES: COC(=O)c1cccc(S(=O)(=O)Nc2ccc(-c3nc4cc(NS(=O)(=O)c5cccc(C(=O)OC)c5)ccc4o3)cc2)c1
- IC50 [1]: 5.8 µM
- inhibition at 200 µM [2]: 0%
- IC50 [3]: 13 µM
- IC50 [4]: 17 µM
- IC50 [5]: 16 µM

SMILES: O=S(=O)(Nc1ccc2oc(-c3ccc(NS(=O)(=O)c4ccc(Cl)s4)cc3)nc2c1)c1ccc2ncsc2c1
- IC50 [1]: 3.6 µM
- inhibition at 200 µM [2]: 50%
- IC50 [3]: 9.3 µM
- IC50 [4]: 12 µM
- IC50 [5]: 11 µM

SMILES: CCc1ccc(S(=O)(=O)Nc2ccc3oc(-c4ccc(NS(=O)(=O)c5ccc(Cl)s5)cc4)nc3c2)cc1
- IC50 [1]: 7.1 µM
- inhibition at 200 µM [2]: 0%
- IC50 [3]: 15 µM
- IC50 [4]: 11 µM
- IC50 [5]: 15 µM

SMILES: O=S(=O)(Nc1ccc(-c2nc3cc(NS(=O)(=O)c4cccc5ccccc45)ccc3o2)cc1)c1cccc2ccccc12
- IC50 [1]: 2.1 µM
- inhibition at 200 µM [2]: 0%
- IC50 [3]: 25 µM
- IC50 [4]: 3.2 µM
- IC50 [5]: 4.9 µM

SMILES: O=S(=O)(Nc1ccc(-c2nc3cc(NS(=O)(=O)c4ccc(C(F)(F)F)cc4)ccc3o2)cc1)c1ccc(C(F)(F)F)cc1
- IC50 [1]: 2.8 µM
- inhibition at 200 µM [2]: 0%
- IC50 [3]: 13 µM
- IC50 [4]: 6.4 µM
- IC50 [5]: 7.9 µM

SMILES: COC(=O)c1ccc(S(=O)(=O)Nc2ccc(-c3nc4cc(NS(=O)(=O)c5ccc(C(=O)OC)cc5)ccc4o3)cc2)cc1
- IC50 [1]: 11 µM
- inhibition at 200 µM [2]: 0%
- IC50 [3]: 17 µM
- IC50 [4]: 11 µM
- IC50 [5]: 22 µM

SMILES: O=S(=O)(Nc1ccc(-c2nc3cc(NS(=O)(=O)c4ccc(Cl)s4)ccc3o2)cc1)c1ccc(Cl)c(Cl)c1
- IC50 [1]: 2.3 µM
- inhibition at 200 µM [2]: 0%
- IC50 [3]: 12 µM
- IC50 [4]: 6.9 µM
- IC50 [5]: 9.8 µM

SMILES: O=S(=O)(Nc1ccc2oc(-c3ccc(NS(=O)(=O)c4ccc(Cl)s4)cc3)nc2c1)c1ccc(Cl)c(C(F)(F)F)c1
- IC50 [1]: 3.8 µM
- inhibition at 200 µM [2]: 0%
- IC50 [3]: 14 µM
- IC50 [4]: 7.6 µM
- IC50 [5]: 11 µM

SMILES: COc1ccc(Cl)cc1S(=O)(=O)Nc1ccc(-c2nc3cc(NS(=O)(=O)c4ccc(Cl)s4)ccc3o2)cc1
- IC50 [1]: 3.4 µM
- inhibition at 200 µM [2]: 33%
- IC50 [3]: 16 µM
- IC50 [4]: 6.4 µM
- IC50 [5]: 11 µM

SMILES: CCCS(=O)(=O)Nc1ccc(-c2nc3cc(NS(=O)(=O)CCC)ccc3o2)cc1
- IC50 [1]: > 100 µM
- inhibition at 200 µM [2]: 13%
- IC50 [3]: > 100 µM
- IC50 [4]: > 100 µM
- IC50 [5]: 83 µM

SMILES: O=S(=O)(Nc1ccc2oc(-c3ccc(NS(=O)(=O)c4ccc(Cl)s4)cc3)nc2c1)c1ccc(F)c(C(F)(F)F)c1
- IC50 [1]: 5.7 µM
- inhibition at 200 µM [2]: 0%
- IC50 [3]: 20 µM
- IC50 [4]: 11 µM
- IC50 [5]: 14 µM

SMILES: O=S(=O)(Nc1ccc(-c2nc3cc(NS(=O)(=O)C(F)(F)F)ccc3o2)cc1)C(F)(F)F
- IC50 [1]: 42 µM
- inhibition at 200 µM [2]: 28%
- IC50 [3]: > 100 µM
- IC50 [4]: > 100 µM
- IC50 [5]: > 100 µM

SMILES: Cc1ccccc1S(=O)(=O)Nc1ccc(-c2nc3cc(NS(=O)(=O)c4ccccc4C)ccc3o2)cc1
- IC50 [1]: 4.9 µM
- inhibition at 200 µM [2]: 0%
- IC50 [3]: 18 µM
- IC50 [4]: 12 µM
- IC50 [5]: 14 µM

SMILES: COc1cccc(S(=O)(=O)Nc2ccc(-c3nc4cc(NS(=O)(=O)c5cccc(OC)c5)ccc4o3)cc2)c1
- IC50 [1]: 9.4 µM
- inhibition at 200 µM [2]: 0%
- IC50 [3]: 16 µM
- IC50 [4]: 18 µM
- IC50 [5]: 22 µM

SMILES: O=C(O)c1cccc(S(=O)(=O)Nc2ccc(-c3nc4cc(NS(=O)(=O)c5cccc(C(=O)O)c5)ccc4o3)cc2)c1
- IC50 [1]: 9.9 µM
- inhibition at 200 µM [2]: 7%
- IC50 [3]: > 100 µM
- IC50 [4]: > 100 µM
- IC50 [5]: > 100 µM

SMILES: Cc1ccc(S(=O)(=O)Nc2ccc(-c3nc4ccc(NS(=O)(=O)c5ccc(C)cc5)cc4[nH]3)cc2)cc1
- IC50 [1]: 23 µM
- inhibition at 200 µM [2]: 14%
- IC50 [3]: 22 µM
- IC50 [4]: 15 µM
- IC50 [5]: 13 µM

SMILES: O=S(=O)(Nc1ccc(-c2nc3cc(NS(=O)(=O)c4cccc5nsnc45)ccc3o2)cc1)c1cccc2nsnc12
- IC50 [1]: 7 µM
- inhibition at 200 µM [2]: 0%
- IC50 [3]: 17 µM
- IC50 [4]: 10 µM
- IC50 [5]: 17 µM

SMILES: O=S(=O)(Nc1ccc(-c2nc3cc(NS(=O)(=O)c4ccc(Cl)s4)ccc3o2)cc1)c1ccc(Br)cc1
- IC50 [1]: 5.3 µM
- inhibition at 200 µM [2]: 0%
- IC50 [3]: 11 µM
- IC50 [4]: 8.8 µM
- IC50 [5]: 8.8 µM

SMILES: O=S(=O)(Nc1ccc(-c2nc3cc(NS(=O)(=O)c4cccc(Cl)c4)ccc3o2)cc1)c1cccc(Cl)c1
- IC50 [1]: 2.3 µM
- inhibition at 200 µM [2]: 0%
- IC50 [3]: 17 µM
- IC50 [4]: 16 µM
- IC50 [5]: 13 µM

SMILES: C=Cc1ccc(S(=O)(=O)Nc2ccc(-c3nc4cc(NS(=O)(=O)c5ccc(Cl)s5)ccc4o3)cc2)cc1
- IC50 [1]: 5 µM
- inhibition at 200 µM [2]: 14%
- IC50 [3]: 14 µM
- IC50 [4]: 10 µM
- IC50 [5]: 13 µM

SMILES: COc1ccc(Cl)cc1S(=O)(=O)Nc1ccc2oc(-c3ccc(NS(=O)(=O)c4ccc(Cl)s4)cc3)nc2c1
- IC50 [1]: 6.4 µM
- inhibition at 200 µM [2]: 39%
- IC50 [3]: 9.2 µM
- IC50 [4]: 10 µM
- IC50 [5]: 11 µM

SMILES: O=[N+]([O-])c1cc(S(=O)(=O)Nc2ccc3oc(-c4ccc(NS(=O)(=O)c5ccc(Cl)s5)cc4)nc3c2)ccc1Cl
- IC50 [1]: 4.6 µM
- inhibition at 200 µM [2]: 1%
- IC50 [3]: 8.9 µM
- IC50 [4]: 9.4 µM
- IC50 [5]: 8.4 µM
